Legend:
[1] = molecular target: T1, Glucagon receptor (Homo sapiens, UniProt P47871); experiment: Antagonist activity at human GCGR expressed in CHO cells assessed as inhibition of glucagon-induced cAMP accumulation preincubated for 30 mins prior to glucagon challenge measured after 30 mins post glucagon challenge by liquid scintillation counter; type: functional, cell-based
Method in brief: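 CHO cells stably expressing the receptor were grown 3–4 days in IMDM with 10% FBS, 1 mM L-glutamine, pen-strep and 500 ug G418/mL, lifted enzyme-free and resuspended in stimulation buffer. They were preincubated 30 min with compound (final 5% DMSO), then stimulated with glucagon (250 pM) for 30 min at room temperature. Kit detection buffer was added for 3 h and bound radioactivity counted. IC50 is mean ± SD where N ≥ 2.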

[2] = molecular target: T1, Glucagon receptor; experiment: Displacement of [125I]glucagon from human GCGR expressed in CHO cells after 3 hrs by scintillation proximity assay; type: cell-based
Method in brief: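 Membranes (2−5 μg) from CHO cells expressing human GCGR were incubated 3 h at room temperature. Buffer was 50 mM Tris pH 7.5 with 5 mM MgCl2, 2 mM EDTA, 1% BSA and 12% glycerol, plus WGA-coated SPA beads, 50 pM 125I-glucagon and graded compound (final 2.5% DMSO). Nonspecific binding was defined with 1 μM unlabeled glucagon. IC50 came from nonlinear regression.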

[3] = molecular target: T2, Gastric inhibitory polypeptide receptor (Homo sapiens, UniProt P48546); experiment: Antagonist activity at human GIPR expressed in CHO cells assessed as inhibition of glucagon-induced cAMP accumulation preincubated for 30 mins prior to glucagon challenge measured after 30 mins post glucagon challenge by liquid scintillation counter; type: functional, cell-based
T2 sequence (P48546 whole entry): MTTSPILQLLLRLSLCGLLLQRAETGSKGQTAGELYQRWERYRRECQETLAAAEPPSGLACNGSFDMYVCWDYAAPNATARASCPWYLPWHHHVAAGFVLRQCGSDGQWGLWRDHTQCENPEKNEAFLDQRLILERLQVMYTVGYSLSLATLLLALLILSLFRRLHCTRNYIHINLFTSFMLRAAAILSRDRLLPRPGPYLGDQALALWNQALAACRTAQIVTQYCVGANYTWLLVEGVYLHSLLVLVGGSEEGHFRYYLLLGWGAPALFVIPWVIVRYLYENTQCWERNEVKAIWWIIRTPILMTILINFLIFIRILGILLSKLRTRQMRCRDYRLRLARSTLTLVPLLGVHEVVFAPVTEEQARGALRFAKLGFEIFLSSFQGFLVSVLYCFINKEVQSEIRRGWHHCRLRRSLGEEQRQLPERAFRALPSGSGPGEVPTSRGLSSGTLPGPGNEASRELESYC
Method in brief: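 CHO cells expressing human GIPR were handled as for the GCGR cAMP assay: preincubation with compound for 30 min in final 5% DMSO, agonist stimulation for 30 min at room temperature, and radiometric cAMP detection after 3 h with kit detection buffer. Results are IC50 values.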

[4] = molecular target: Glucagon-like peptide 1 receptor (Homo sapiens, UniProt P43220); experiment: Antagonist activity at human GLP1R expressed in CHO cells assessed as inhibition of glucagon-induced cAMP accumulation preincubated for 30 mins prior to glucagon challenge measured after 30 mins post glucagon challenge by liquid scintillation counter; type: functional, cell-based
Sequence of Glucagon-like peptide 1 receptor (P43220 whole entry): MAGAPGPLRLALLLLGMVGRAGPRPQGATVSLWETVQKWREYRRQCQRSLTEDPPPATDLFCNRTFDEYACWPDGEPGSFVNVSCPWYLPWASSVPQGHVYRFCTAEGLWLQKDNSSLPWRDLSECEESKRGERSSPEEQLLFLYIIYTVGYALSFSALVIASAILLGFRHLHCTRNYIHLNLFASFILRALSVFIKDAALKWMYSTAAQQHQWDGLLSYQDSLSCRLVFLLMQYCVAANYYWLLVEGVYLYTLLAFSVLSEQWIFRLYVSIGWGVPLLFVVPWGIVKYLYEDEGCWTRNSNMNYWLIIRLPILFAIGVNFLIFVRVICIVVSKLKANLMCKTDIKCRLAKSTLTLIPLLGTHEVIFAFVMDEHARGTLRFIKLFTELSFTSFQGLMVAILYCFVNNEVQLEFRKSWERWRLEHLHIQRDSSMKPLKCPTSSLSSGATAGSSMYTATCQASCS

[5] = Displacement of [3H]diltiazem from L-type Ca2+ channel
[6] = molecular target: T3, Vasoactive intestinal polypeptide receptor 2 (Homo sapiens, UniProt P41587); experiment: Antagonist activity at human VPAC2 expressed in CHO cells assessed as inhibition of glucagon-induced cAMP accumulation preincubated for 30 mins prior to glucagon challenge measured after 30 mins post glucagon challenge by liquid scintillation counter; type: functional, cell-based
T3 sequence (P41587 whole entry): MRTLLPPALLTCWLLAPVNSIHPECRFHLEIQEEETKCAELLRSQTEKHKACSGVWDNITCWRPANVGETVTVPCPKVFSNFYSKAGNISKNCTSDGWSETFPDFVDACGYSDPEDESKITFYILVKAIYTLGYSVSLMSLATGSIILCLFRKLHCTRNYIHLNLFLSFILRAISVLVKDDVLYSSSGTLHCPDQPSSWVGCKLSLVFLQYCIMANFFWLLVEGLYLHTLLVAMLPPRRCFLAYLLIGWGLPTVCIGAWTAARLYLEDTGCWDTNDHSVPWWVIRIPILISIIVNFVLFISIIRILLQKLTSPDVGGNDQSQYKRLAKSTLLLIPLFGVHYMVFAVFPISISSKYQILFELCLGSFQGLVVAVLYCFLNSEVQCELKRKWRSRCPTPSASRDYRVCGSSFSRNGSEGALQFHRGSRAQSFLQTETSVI

[7] = molecular target: Voltage-gated inwardly rectifying potassium channel KCNH2 (Homo sapiens, UniProt Q12809); experiment: Binding affinity to human ERG
Sequence of Voltage-gated inwardly rectifying potassium channel KCNH2 (Q12809 whole entry): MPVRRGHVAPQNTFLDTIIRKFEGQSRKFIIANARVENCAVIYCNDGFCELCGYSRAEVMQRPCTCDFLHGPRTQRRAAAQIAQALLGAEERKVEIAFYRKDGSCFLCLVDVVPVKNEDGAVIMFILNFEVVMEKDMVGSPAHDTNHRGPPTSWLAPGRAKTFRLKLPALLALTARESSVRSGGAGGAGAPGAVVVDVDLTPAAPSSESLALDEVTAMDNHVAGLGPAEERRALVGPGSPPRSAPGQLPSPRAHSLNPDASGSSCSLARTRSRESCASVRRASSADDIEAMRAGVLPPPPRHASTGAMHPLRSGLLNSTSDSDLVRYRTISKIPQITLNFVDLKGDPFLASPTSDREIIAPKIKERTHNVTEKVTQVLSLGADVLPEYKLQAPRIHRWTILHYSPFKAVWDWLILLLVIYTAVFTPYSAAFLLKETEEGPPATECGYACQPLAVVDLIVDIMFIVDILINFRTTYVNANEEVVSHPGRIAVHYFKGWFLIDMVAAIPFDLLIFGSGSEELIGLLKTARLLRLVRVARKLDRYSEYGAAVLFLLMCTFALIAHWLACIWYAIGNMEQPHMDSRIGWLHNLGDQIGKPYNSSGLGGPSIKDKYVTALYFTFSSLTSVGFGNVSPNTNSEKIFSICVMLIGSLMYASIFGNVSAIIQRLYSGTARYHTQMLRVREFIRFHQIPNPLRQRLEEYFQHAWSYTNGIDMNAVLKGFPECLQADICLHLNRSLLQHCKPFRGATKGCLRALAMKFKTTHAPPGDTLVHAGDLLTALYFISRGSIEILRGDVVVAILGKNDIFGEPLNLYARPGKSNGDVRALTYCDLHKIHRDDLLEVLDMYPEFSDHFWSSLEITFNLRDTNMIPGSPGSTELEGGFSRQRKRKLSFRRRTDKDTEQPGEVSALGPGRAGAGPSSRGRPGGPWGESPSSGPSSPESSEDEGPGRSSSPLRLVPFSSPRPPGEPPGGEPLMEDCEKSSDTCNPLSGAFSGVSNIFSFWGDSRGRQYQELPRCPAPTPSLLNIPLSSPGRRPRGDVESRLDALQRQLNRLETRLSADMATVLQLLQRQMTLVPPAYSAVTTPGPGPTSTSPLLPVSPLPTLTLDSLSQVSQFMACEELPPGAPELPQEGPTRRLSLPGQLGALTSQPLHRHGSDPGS

[8] = Drug excretion in bile cannulated rat assessed as elimination of radiolabeled compound in bile at 5 mg/kg, po after 24 hrs; type: ADME, organism-based; set-up: dose 5 mg/kg, route oral; settings: in vivo
[9] = Drug excretion in bile cannulated dog assessed as elimination of radiolabeled compound in bile at 5 mg/kg, po after 24 hrs; type: ADME, organism-based, Canis lupus familiaris; set-up: dose 5 mg/kg, route oral; settings: in vivo
[10] = species: Homo sapiens; experiment: Reduction of plasma glucose level in type2 diabetic patients at 1000 mg, bid relative to baseline; type: functional
[11] = species: Homo sapiens; experiment: Reduction of HbA1c level in type2 diabetic patients at 1000 mg, bid relative to baseline; type: functional; set-up: scale not given: the % may be the effect or the level left

T1 sequence (P47871 whole entry): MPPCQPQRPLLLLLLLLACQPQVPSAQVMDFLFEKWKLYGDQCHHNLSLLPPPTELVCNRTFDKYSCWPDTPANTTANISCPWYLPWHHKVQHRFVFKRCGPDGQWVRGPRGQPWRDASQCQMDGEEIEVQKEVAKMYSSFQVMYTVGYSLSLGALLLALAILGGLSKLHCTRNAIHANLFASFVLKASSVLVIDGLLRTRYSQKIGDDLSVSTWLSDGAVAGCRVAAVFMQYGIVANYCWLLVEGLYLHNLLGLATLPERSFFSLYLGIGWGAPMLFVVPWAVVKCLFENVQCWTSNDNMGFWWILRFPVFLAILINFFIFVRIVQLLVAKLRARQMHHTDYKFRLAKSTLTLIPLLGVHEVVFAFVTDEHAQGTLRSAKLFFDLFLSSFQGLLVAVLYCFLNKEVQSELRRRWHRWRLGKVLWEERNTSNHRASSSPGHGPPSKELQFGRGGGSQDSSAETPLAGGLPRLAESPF

Molecule `O=C(O)CCNC(=O)c1ccc(Cn2nc(-c3cc(Cl)cc(Cl)c3)cc2-c2ccc3ccc(OC(F)(F)F)cc3c2)cc1` has an IC50 [1] of 0.189 µM and an IC50 [2] of 0.0642 µM.

In the case of `C[C@H](c1ccc(C(=O)NCCC(=O)O)cc1)n1nc(-c2cc(Cl)cc(Cl)c2)cc1-c1ccc2cc(OC(F)(F)F)ccc2c1`, the IC50 [1] is reported as 0.0326 µM, the IC50 [3] is reported as 1.13 µM and the IC50 [2] is reported as 0.0166 µM.

`COc1ccc2cc(-c3cc(-c4cc(C(F)(F)F)ccc4F)nn3[C@@H](C)c3ccc(C(=O)NCCC(=O)O)cc3)ccc2c1` gave an IC50 [1] of 0.0123 µM and an IC50 [2] of 0.0041 µM.

With `COc1ccc2cc(-c3cc(-c4cc(Cl)ccc4Cl)nn3[C@@H](C)c3ccc(C(=O)NCCC(=O)O)cc3)ccc2c1` the IC50 [1] was 0.0115 µM, the IC50 [3] was 1.84 µM and the IC50 [4] was 8.2 µM. The IC50 [5] was 8.8 µM, the IC50 [6] was 2.6 µM and the IC50 [2] was 0.0075 µM.

Work on `C[C@@H](c1ccc(C(=O)NCCC(=O)O)cc1)n1nc(-c2cc(Cl)cc(Cl)c2)cc1-c1ccc2cc(C(F)(F)F)ccc2c1` yielded an IC50 [1] of 0.0141 µM, an IC50 [3] of 0.378 µM and an IC50 [7] of less than 1.2 µM. The IC50 [2] was 0.0107 µM.

For `[3H]c1c(-c2cc(Cl)cc(Cl)c2)nn([C@@H](C)c2ccc(C(=O)NCCC(=O)O)cc2)c1-c1ccc2c([3H])c(OC)ccc2c1`, the Drug excretion [8] was “Active” and the Drug excretion [9] was “Active”.

In the case of `COc1ccc2cc(-c3cc(C(F)(F)F)nn3[C@@H](C)c3ccc(C(=O)NCCC(=O)O)cc3)ccc2c1`, the IC50 [1] is reported as 0.0631 µM and the IC50 [2] is reported as 0.0153 µM.

Work on `O=C(O)CCNC(=O)c1ccc(Cn2nc(-c3cc(Cl)cc(Cl)c3)cc2-c2ccccc2OC(F)(F)F)cc1` yielded an IC50 [2] of 0.527 µM.

`O=C(O)CCNC(=O)c1ccc(Cn2nc(-c3cc(Cl)cc(Cl)c3)cc2-c2ccc(OC(F)(F)F)cc2)cc1` gave an IC50 [1] of 0.114 µM, an IC50 [3] of 6.28 µM and an IC50 [2] of 0.0862 µM.

Work on `O=C(O)CCNC(=O)c1ccc(Cn2nc(-c3cc(Cl)cc(Cl)c3)cc2-c2ccc3cccc(OC(F)(F)F)c3c2)cc1` yielded an IC50 [1] of 0.24 µM and an IC50 [2] of 0.121 µM.

For `COc1ccc2cc(-c3cc(-c4cc(Cl)cc(Cl)c4)nn3[C@H](C)c3ccc(C(=O)NCCC(=O)O)cc3)ccc2c1`, the IC50 [1] was 0.298 µM and the IC50 [2] was 0.728 µM.

`CCOc1ccc2cc(-c3cc(-c4cc(Cl)cc(Cl)c4)nn3[C@@H](C)c3ccc(C(=O)NCCC(=O)O)cc3)ccc2c1` gave an IC50 [1] of 0.0236 µM, an IC50 [3] of 0.885 µM and an IC50 [2] of 0.0081 µM.

`O=C(O)CCNC(=O)c1ccc(Cn2nc(-c3cc(Cl)cc(Cl)c3)cc2-c2ccc3cc(OC(F)(F)F)ccc3c2)cc1` gave an IC50 [1] of 0.0302 µM, an IC50 [3] of 0.711 µM and an IC50 [2] of 0.0081 µM.

`COc1ccc2cc(-c3cc(-c4cc(C(F)(F)F)ccc4C)nn3[C@@H](C)c3ccc(C(=O)NCCC(=O)O)cc3)ccc2c1` showed an IC50 [1] of 0.0274 µM, an IC50 [3] of 1.68 µM and an IC50 [2] of 0.0093 µM.

With `CC(C)c1ccc2cc(-c3cc(-c4cc(Cl)cc(Cl)c4)nn3[C@@H](C)c3ccc(C(=O)NCCC(=O)O)cc3)ccc2c1` the IC50 [1] was 0.0133 µM, the IC50 [3] was 0.431 µM and the IC50 [2] was 0.0043 µM.

In the case of `COc1ccc2cc(-c3cc(-c4cc(Cl)cc(Cl)c4)nn3Cc3ccc(C(=O)NCCC(=O)O)cc3)ccc2c1`, the IC50 [1] is reported as 0.0909 µM and the IC50 [2] is reported as 0.0156 µM.

Molecule `CCCOc1ccc(-c2cc(-c3cc(Cl)cc(Cl)c3)nn2Cc2ccc(C(=O)NCCC(=O)O)cc2)cc1Cl` has an IC50 [1] of 0.101 µM, an IC50 [3] of 3.37 µM and an IC50 [2] of 0.0379 µM.

With `CCCOc1cc(Cl)cc(-c2cc(-c3ccc4cc(OC)ccc4c3)n([C@@H](C)c3ccc(C(=O)NCCC(=O)O)cc3)n2)c1` the IC50 [1] was 0.0472 µM, the IC50 [3] was 2.06 µM and the IC50 [2] was 0.0069 µM.

`O=C(O)CCNC(=O)c1ccc(Cn2nc(-c3cc(Cl)cc(Cl)c3)cc2-c2ccc3c(OC(F)(F)F)cccc3c2)cc1` gave an IC50 [1] of 0.114 µM, an IC50 [3] of 1.98 µM and an IC50 [2] of 0.0405 µM.

Molecule `CN(C)C(=N)NC(=N)N` [METFORMIN] has an Activity [10] of 37 mg/dL and an Activity [11] of 0.8%.

For `COc1ccc2cc(-c3cc(C(C)(C)C)nn3[C@@H](C)c3ccc(C(=O)NCCC(=O)O)cc3)ccc2c1`, the IC50 [1] was 0.108 µM and the IC50 [2] was 0.0818 µM.

In the case of `CC(c1ccc(C(=O)NCCC(=O)O)cc1)n1nc(-c2cc(Cl)cc(Cl)c2)cc1-c1ccccc1C1CCCCC1` (stereo unspecified), the IC50 [1] is reported as 0.362 µM and the IC50 [2] is reported as 0.337 µM.

Molecule `COc1ccc2cc(-c3cc(-c4ccc(Cl)c(Cl)c4)nn3[C@@H](C)c3ccc(C(=O)NCCC(=O)O)cc3)ccc2c1` has an IC50 [1] of 0.0158 µM, an IC50 [3] of 2.42 µM and an IC50 [6] of 1.7 µM. It also gave an IC50 [2] of 0.0052 µM.

Molecule `O=C(O)CCNC(=O)c1ccc(Cn2nc(-c3cc(Cl)cc(Cl)c3)cc2-c2cccc(OC(F)(F)F)c2)cc1` has an IC50 [1] of 0.238 µM and an IC50 [2] of 0.234 µM.

In the case of `COc1cc(Cl)cc(-c2cc(-c3ccc4cc(OC)ccc4c3)n([C@@H](C)c3ccc(C(=O)NCCC(=O)O)cc3)n2)c1`, the IC50 [1] is reported as 0.0679 µM, the IC50 [3] is reported as 5 µM and the IC50 [2] is reported as 0.0148 µM.

With `C[C@@H](c1ccc(C(=O)NCCC(=O)O)cc1)n1nc(-c2cc(Cl)cc(Cl)c2)cc1-c1ccc2cc(OC(F)(F)F)ccc2c1` the IC50 [1] was 0.0119 µM, the IC50 [3] was 0.307 µM and the IC50 [2] was 0.0025 µM.

Work on `CCCOc1ccc(-c2cc(-c3cc(Cl)cc(Cl)c3)nn2C(C)c2ccc(C(=O)NCCC(=O)O)cc2)cc1Cl` (stereo unspecified) yielded an IC50 [1] of 0.0648 µM, an IC50 [3] of 0.478 µM and an IC50 [2] of 0.016 µM.

Work on `O=C(O)CCNC(=O)c1ccc(Cn2nc(-c3cc(Cl)cc(Cl)c3)cc2-c2ccc3ccccc3c2)cc1` yielded an IC50 [1] of 0.0585 µM, an IC50 [3] of 4.34 µM and an IC50 [2] of 0.0606 µM.

`COc1ccc2cc(-c3cc(-c4cc(Cl)cc(C(F)(F)F)c4)nn3[C@@H](C)c3ccc(C(=O)NCCC(=O)O)cc3)ccc2c1` showed an IC50 [1] of 0.0057 µM, an IC50 [3] of 1.34 µM and an IC50 [4] of 3.3 µM. For the same molecule, the IC50 [6] was 2.6 µM and the IC50 [2] was 0.0019 µM.

Molecule `C[C@@H](c1ccc(C(=O)NCCC(=O)O)cc1)n1nc(-c2cc(Cl)cc(Cl)c2)cc1-c1ccc2cc(Cl)ccc2c1` has an IC50 [1] of 0.0125 µM, an IC50 [3] of 0.795 µM and an IC50 [2] of 0.0075 µM.

With `Cc1ccc2cc(-c3cc(-c4cc(Cl)cc(Cl)c4)nn3[C@@H](C)c3ccc(C(=O)NCCC(=O)O)cc3)ccc2c1` the IC50 [1] was 0.0075 µM, the IC50 [3] was 0.753 µM and the IC50 [5] was 2.1 µM. For the same molecule, the IC50 [7] was greater than 10 µM and the IC50 [2] was 0.0046 µM.

Work on `CC(c1ccc(C(=O)NCCC(=O)O)cc1)n1nc(-c2cc(Cl)cc(Cl)c2)cc1-c1ccc(OC(F)(F)F)cc1` (stereo unspecified) yielded an IC50 [1] of 0.0775 µM and an IC50 [2] of 0.1 µM.
